This is an account of results in ChEMBL document CHEMBL1949525, “Boranophosphate isoster controls P2Y-receptor subtype selectivity and metabolic stability of dinucleoside polyphosphate analogues” (J Med Chem, 2012).

Active and inactive are the calls of the source. The rule behind the calls is not given here.

What is called EC50 is the concentration giving half of the maximal effect.

One data set deals with e-NPP1. In words: (§1) Stability of the compound assessed as human e-NPP1-mediated hydrolysis at pH 8.5 after 20 mins by HPLC analysis. In kind it is ADME. The following applies: human, human e-NPP1 enzyme, pH 8.5; read-out: Drug degradation. The procedure, abridged:
(§2)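 Human NPP1 preparation preincubated 3 min at 37 °C in 1 mM CaCl2, 200 mM NaCl, 10 mM KCl, 100 mM Tris, pH 8.5. Started with 0.2 mM dinucleotide solution (added volume) and stopped after 20 min in ice-cold perchloric acid. Neutralised with KOH, then NMP formation followed by HPLC. Percent substrate hydrolysed is the mean of two experiments run in triplicate.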

Data set [1] addresses T1, P2Y purinoceptor 4 (Homo sapiens, UniProt P51582). In words: Antagonist activity at human P2Y purinoceptor 4 expressed in human 1321N1 cells assessed as inhibition of UTP-induced increase in intracellular calcium concentration by spectrofluorimetry. In kind it is functional, cell-based. The procedure, abridged: (§3)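 Fura-2-loaded 1321N1 transfectants (turkey P2Y1, human P2Y2/P2Y4, rat P2Y6) in Hepes-buffered saline, pH 7.4, at 37 °C. Analogues were tested against equimolar reference agonist: 2-MeS-ADP for P2Y1, UTP for P2Y2/4, UDP for P2Y6. Blockade of the [Ca2+]i rise was followed by dual-excitation spectrofluorometry.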
Background: Calcium assays in cells follow changes in intracellular calcium, usually with a dye or a luminescent sensor.

In data set [2] the target is P2Y purinoceptor 1 (Meleagris gallopavo) (UniProt P49652). Nature of the data set: Agonist activity at turkey P2Y purinoceptor 1 expressed in human 1321N1 cells assessed as increase in intracellular calcium concentration at 100 uM by spectrofluorimetry. The class given is functional, cell-based.
P2Y purinoceptor 1 (Meleagris gallopavo), sequence (P49652 whole entry): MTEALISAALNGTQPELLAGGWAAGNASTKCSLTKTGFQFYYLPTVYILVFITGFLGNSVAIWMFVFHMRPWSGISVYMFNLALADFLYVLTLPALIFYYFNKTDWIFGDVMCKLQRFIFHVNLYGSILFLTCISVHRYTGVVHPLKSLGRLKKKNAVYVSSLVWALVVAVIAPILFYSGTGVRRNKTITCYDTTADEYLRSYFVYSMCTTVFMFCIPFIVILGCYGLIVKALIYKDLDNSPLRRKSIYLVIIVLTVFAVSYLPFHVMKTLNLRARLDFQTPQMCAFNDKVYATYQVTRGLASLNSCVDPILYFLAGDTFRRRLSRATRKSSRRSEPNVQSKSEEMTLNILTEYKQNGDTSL
Data set [3] has the same target. Nature of the data set: Antagonist activity at turkey P2Y purinoceptor 1 expressed in human 1321N1 cells assessed as inhibition of 2-Sme-ADP-induced increase in intracellular calcium concentration by spectrofluorimetry. The class given is functional, cell-based. The procedure, abridged: as §3
Data set [4] has as its target T2, P2Y purinoceptor 2 (Homo sapiens, UniProt P41231). In words: Antagonist activity at human P2Y purinoceptor 2 expressed in human 1321N1 cells assessed as inhibition of UTP-induced increase in intracellular calcium concentration by spectrofluorimetry. In kind it is functional, cell-based. The procedure, abridged: as §3
Data set [5] has as its target P2Y purinoceptor 6 (Rattus norvegicus) (UniProt Q63371). In words: Antagonist activity at rat P2Y purinoceptor 6 expressed in human 1321N1 cells assessed as inhibition of UDP-induced increase in intracellular calcium concentration by spectrofluorimetry. In kind it is functional, cell-based. In short, it runs like this:
as §3

The target in data set [6] is T2, P2Y purinoceptor 2. Nature of the data set: Agonist activity at human P2Y purinoceptor 2 expressed in human 1321N1 cells assessed as increase in intracellular calcium concentration by spectrofluorimetry. In kind it is functional, cell-based.
Data set [7] is described as follows: as §1. The class given is ADME. Particulars: buffer, pH 8.5, 20 min; for Drug degradation: 20 min. In short, it runs like this: as §2
A short description of data set [8]: Chemical stability of the compound at physiological conditions. The class given is physicochemical.
Data set [9] can be described thus: Chemical stability of the compound at pH mimicking gastric juice acidity. In kind it is physicochemical. Particulars: simulated gi fluid.
Data set [10] concerns the target P2Y purinoceptor 1 (Meleagris gallopavo) (UniProt P49652). Nature of the data set: (§4) Agonist activity at turkey P2Y purinoceptor 1 expressed in human 1321N1 cells assessed as increase in intracellular calcium concentration by spectrofluorimetry. The class given is functional, cell-based.
Data set [11] concerns the target T1, P2Y purinoceptor 4. Nature of the data set: Agonist activity at human P2Y purinoceptor 4 expressed in human 1321N1 cells assessed as increase in intracellular calcium concentration by spectrofluorimetry. Particulars: 1321-n1. The class given is functional, cell-based. The procedure, abridged: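 1321N1 astrocytoma cells (no endogenous P2Y receptors) stably expressing hP2Y4, grown in DMEM with 5% FBS, penicillin/streptomycin and 500 μg/mL G-418. Fura-2-loaded cell suspensions; compounds applied at various concentrations, 37 °C, 10 mM Hepes-buffered saline pH 7.4 with 1 mM CaCl2/MgCl2. Peak [Ca2+]i rise by dual-excitation fluorometry gives EC50; UTP reference agonist; three experiments on separate days.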

A further data set addresses P2Y purinoceptor 6 (Rattus norvegicus, UniProt Q63371). Nature of the data set: Agonist activity at rat P2Y purinoceptor 6 expressed in human 1321N1 cells assessed as increase in intracellular calcium concentration by spectrofluorimetry. The class given is functional, cell-based. In short, it runs like this: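 1321N1 astrocytoma cells lacking endogenous P2Y receptors, stably transfected with turkey P2Y1, human P2Y2, human P2Y4 or rat P2Y6, grown in DMEM with 5% FBS, penicillin/streptomycin and 500 µg/mL G-418. Fura-2-loaded cell suspensions were exposed at 37 °C in 10 mM Hepes-buffered saline, pH 7.4, with 1 mM CaCl2 and 1 mM MgCl2. Peak [Ca2+]i rise by dual-excitation spectrofluorometry across concentrations; EC50 from curve fits; three experiments on separate days per subtype.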

Another data set addresses P2Y purinoceptor 1 (Meleagris gallopavo, UniProt P49652). Described as §4. The class given is functional, cell-based. Particulars: read-out: EC50.

T1 sequence (P51582 whole entry): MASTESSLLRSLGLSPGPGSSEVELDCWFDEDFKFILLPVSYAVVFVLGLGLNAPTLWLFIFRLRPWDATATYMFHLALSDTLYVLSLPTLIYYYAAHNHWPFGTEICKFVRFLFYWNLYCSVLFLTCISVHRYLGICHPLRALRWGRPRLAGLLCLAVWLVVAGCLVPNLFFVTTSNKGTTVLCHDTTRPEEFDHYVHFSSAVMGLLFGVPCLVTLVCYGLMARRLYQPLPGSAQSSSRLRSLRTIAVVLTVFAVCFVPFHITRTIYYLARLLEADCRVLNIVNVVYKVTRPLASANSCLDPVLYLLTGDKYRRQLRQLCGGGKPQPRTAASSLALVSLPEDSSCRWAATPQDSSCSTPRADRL
T2 sequence (P41231 whole entry): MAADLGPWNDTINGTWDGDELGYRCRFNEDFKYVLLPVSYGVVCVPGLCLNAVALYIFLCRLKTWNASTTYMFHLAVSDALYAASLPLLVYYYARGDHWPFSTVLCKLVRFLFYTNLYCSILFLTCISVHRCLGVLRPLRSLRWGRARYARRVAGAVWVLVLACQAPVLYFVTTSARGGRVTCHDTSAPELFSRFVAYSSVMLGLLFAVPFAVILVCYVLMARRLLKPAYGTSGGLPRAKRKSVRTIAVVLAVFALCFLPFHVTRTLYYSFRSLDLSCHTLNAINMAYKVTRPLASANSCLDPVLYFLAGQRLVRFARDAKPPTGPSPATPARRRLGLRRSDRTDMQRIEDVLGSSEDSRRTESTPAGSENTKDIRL
P2Y purinoceptor 6 (Rattus norvegicus), sequence (Q63371 whole entry): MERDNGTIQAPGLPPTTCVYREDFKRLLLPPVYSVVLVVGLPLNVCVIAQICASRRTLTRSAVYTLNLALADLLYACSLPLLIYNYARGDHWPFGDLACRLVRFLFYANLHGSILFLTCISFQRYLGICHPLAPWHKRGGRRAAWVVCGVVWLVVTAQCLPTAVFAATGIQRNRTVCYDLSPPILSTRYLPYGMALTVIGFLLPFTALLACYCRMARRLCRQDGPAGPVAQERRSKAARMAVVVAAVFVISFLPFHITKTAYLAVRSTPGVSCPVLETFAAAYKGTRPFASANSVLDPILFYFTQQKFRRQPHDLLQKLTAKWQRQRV
P2Y purinoceptor 6, sequence (Q63371 whole entry): as above
P2Y purinoceptor 1, sequence (P49652 whole entry): as the sequence (P49652 whole entry) above

Consider `Nc1ncnc2c1ncn2[C@@H]1O[C@H](COP(=O)(O)OP(=O)(O)OP(=O)(O)OC[C@H]2O[C@@H](n3cnc4c(N)ncnc43)[C@H](O)[C@@H]2O)[C@@H](O)[C@H]1O`, for which the metabolised at 20 min in the data set on e-NPP1 worked out at 22%.

In the case of `BP(=O)(OC[C@H]1O[C@@H](n2ccc(=O)[nH]c2=O)[C@H](O)[C@@H]1O)OP(=O)(O)OP(=O)(O)OP(=O)(O)OC[C@H]1O[C@@H](n2ccc(=O)[nH]c2=O)[C@H](O)[C@@H]1O.CCCCN(CCCC)CCCC.CCCCN(CCCC)CCCC.CCCCN(CCCC)CCCC.CCCCN(CCCC)CCCC` (stereo in doubt; 13B), the outcome (on P2Y purinoceptor 4 [1]; in data set [3]; on P2Y purinoceptor 2 [4]; in data set [5]) was inactive. Moreover, the result in data set [2] was Active.

Consider `BP(=O)(OP(=O)(O)OP(=O)(O)OC[C@H]1O[C@@H](n2ccc(=O)[nH]c2=O)[C@H](O)[C@@H]1O)OP(=O)(O)OP(=O)(O)OC[C@H]1O[C@@H](n2ccc(=O)[nH]c2=O)[C@H](O)[C@@H]1O.CCCCN(CCCC)CCCC.CCCCN(CCCC)CCCC.CCCCN(CCCC)CCCC.CCCCN(CCCC)CCCC.CCCCN(CCCC)CCCC`, for which the outcome (on P2Y purinoceptor 2 [6]; in data set [10]) was inactive. The Stability entry in data set [7], in [8] and in data set [9] was “Stable” throughout.

Take `BP(=O)(OC[C@H]1O[C@@H](n2cnc3c(N)ncnc32)[C@H](O)[C@@H]1O)OP(=O)(O)OP(=O)(O)OC[C@H]1O[C@@H](n2cnc3c(N)ncnc32)[C@H](O)[C@@H]1O.CCCCN(CCCC)CCCC.CCCCN(CCCC)CCCC.CCCCN(CCCC)CCCC` (stereo in doubt; 10A): the EC50 entry at P2Y purinoceptor 2 [6] (1321-n1) was “Not Active”; on P2Y purinoceptor 4 [11] it was “Not Active”; at P2Y purinoceptor 6 (1321-n1), “Not Active”; on P2Y purinoceptor 1, 0.76 µM. For the same molecule, the Drug degradation in data set [7] is 0%.

For the molecule `O=c1ccn([C@@H]2O[C@H](COP(=O)(O)OP(=O)(O)OP(=O)(O)OC[C@H]3O[C@@H](n4ccc(=O)[nH]c4=O)[C@H](O)[C@@H]3O)[C@@H](O)[C@H]2O)c(=O)[nH]1`, the metabolised at 20 min in the data set with e-NPP1 amounted to 21%.

For `BP(=O)(OP(=O)(O)OC[C@H]1O[C@@H](n2ccc(=O)[nH]c2=O)[C@H](O)[C@@H]1O)OP(=O)(O)OP(=O)(O)OC[C@H]1O[C@@H](n2ccc(=O)[nH]c2=O)[C@H](O)[C@@H]1O.CCCCN(CCCC)CCCC.CCCCN(CCCC)CCCC.CCCCN(CCCC)CCCC.CCCCN(CCCC)CCCC` (stereo in doubt; 7A), the EC50 entry was “Not Active” at P2Y purinoceptor 4 [11] and 1.93 µM on P2Y purinoceptor 6 (read-out: EC50). Also, the metabolised at 20 min in the data set with e-NPP1 stood at 3%.

`BP(=O)(OC[C@H]1O[C@@H](n2ccc(=O)[nH]c2=O)[C@H](O)[C@@H]1O)OP(=O)(O)OP(=O)(O)OC[C@H]1O[C@@H](n2ccc(=O)[nH]c2=O)[C@H](O)[C@@H]1O.CCCCN(CCCC)CCCC.CCCCN(CCCC)CCCC.CCCCN(CCCC)CCCC` (stereo in doubt; 11B): the result (on P2Y purinoceptor 4 [1]; in data set [3]; at P2Y purinoceptor 2 [4]; in [5]) was inactive. For the same molecule, the outcome in data set [2] was Active.

Consider `BP(=O)(OP(=O)(O)OC[C@H]1O[C@@H](n2cnc3c(N)ncnc32)[C@H](O)[C@@H]1O)OP(=O)(O)OP(=O)(O)OC[C@H]1O[C@@H](n2ccc(=O)[nH]c2=O)[C@H](O)[C@@H]1O.CCCCN(CCCC)CCCC.CCCCN(CCCC)CCCC.CCCCN(CCCC)CCCC.CCCCN(CCCC)CCCC` (stereo in doubt; 8A) [listing 1 of 2 here], for which the outcome (at P2Y purinoceptor 4 [1]; in [3]; on P2Y purinoceptor 2 [4]; in data set [5]) was inactive. Moreover, the result in data set [2] was Active.

As for `Nc1ncnc2c1ncn2[C@@H]1O[C@H](COP(=O)(O)OP(=O)(O)OP(=O)(O)OP(=O)(O)OC[C@H]2O[C@@H](n3cnc4c(N)ncnc43)[C@H](O)[C@@H]2O)[C@@H](O)[C@H]1O` [DIADENOSINE TETRAPHOSPHATE], the metabolised at 20 min with e-NPP1 turned out to be 17%.

As to `Nc1ncnc2c1ncn2[C@@H]1O[C@H](COP(=O)(O)OP(=O)(O)OP(=O)(O)OP(=O)(O)OC[C@H]2O[C@@H](n3ccc(=O)[nH]c3=O)[C@H](O)[C@@H]2O)[C@@H](O)[C@H]1O`, the metabolised at 20 min in the data set on e-NPP1 was found to be 18%.

On to `BP(=O)(OP(=O)(O)OC[C@H]1O[C@@H](n2ccc(=O)[nH]c2=O)[C@H](O)[C@@H]1O)OP(=O)(O)OP(=O)(O)OC[C@H]1O[C@@H](n2ccc(=O)[nH]c2=O)[C@H](O)[C@@H]1O.CCCCN(CCCC)CCCC.CCCCN(CCCC)CCCC.CCCCN(CCCC)CCCC.CCCCN(CCCC)CCCC` (stereo in doubt; 7B), for which the result (on P2Y purinoceptor 4 [1]; in data set [3]; at P2Y purinoceptor 2 [4]; in data set [5]) was inactive. Besides, the result in data set [2] was Active.

For the molecule `BP(=O)(OP(=O)(O)OC[C@H]1O[C@@H](n2cnc3c(N)ncnc32)[C@H](O)[C@@H]1O)OP(=O)(O)OP(=O)(O)OC[C@H]1O[C@@H](n2ccc(=O)[nH]c2=O)[C@H](O)[C@@H]1O.CCCCN(CCCC)CCCC.CCCCN(CCCC)CCCC.CCCCN(CCCC)CCCC.CCCCN(CCCC)CCCC` (stereo in doubt; 8A) [listing 2 of 2 here], the EC50 result is “Not Active” at P2Y purinoceptor 2 [6] (1321-n1), “Not Active” at P2Y purinoceptor 4 [11] and 1.29 µM at P2Y purinoceptor 6 (read-out: EC50). Moreover, the metabolised at 20 min in the data set on e-NPP1 is 1.5%.

In the case of `BP(=O)(OC[C@H]1O[C@@H](n2ccc(=O)[nH]c2=O)[C@H](O)[C@@H]1O)OP(=O)(O)OP(=O)(O)OC[C@H]1O[C@@H](n2ccc(=O)[nH]c2=O)[C@H](O)[C@@H]1O.CCCCN(CCCC)CCCC.CCCCN(CCCC)CCCC.CCCCN(CCCC)CCCC` (stereo in doubt; 11A), the EC50 entry at P2Y purinoceptor 2 [6] (1321-n1) was “Not Active”; on P2Y purinoceptor 4 [11] it was “Not Active”; on P2Y purinoceptor 6 (read-out: EC50), 0.72 µM; on P2Y purinoceptor 1, 4.4 µM. Also, the Drug degradation in data set [7] was found to be 0%.

In the case of `BP(=O)(OC[C@H]1O[C@@H](n2cnc3c(N)ncnc32)[C@H](O)[C@@H]1O)OP(=O)(O)OP(=O)(O)OP(=O)(O)OC[C@H]1O[C@@H](n2cnc3c(N)ncnc32)[C@H](O)[C@@H]1O.CCCCN(CCCC)CCCC.CCCCN(CCCC)CCCC.CCCCN(CCCC)CCCC.CCCCN(CCCC)CCCC` (stereo in doubt; 12A), the EC50 on P2Y purinoceptor 2 [6] (read-out: EC50) was 25.9 µM; on P2Y purinoceptor 4 [11] it was “Not Active”; at P2Y purinoceptor 6 (1321-n1), “Not Active”; at P2Y purinoceptor 1 it was 1.48 µM. Besides, the Drug degradation in [7] is reported as 2.5%.

Take `BP(=O)(OP(=O)(O)OC[C@H]1O[C@@H](n2ccc(=O)[nH]c2=O)[C@H](O)[C@@H]1O)OP(=O)(O)OP(=O)(O)OC[C@H]1O[C@@H](n2cnc3c(N)ncnc32)[C@H](O)[C@@H]1O.CCCCN(CCCC)CCCC.CCCCN(CCCC)CCCC.CCCCN(CCCC)CCCC.CCCCN(CCCC)CCCC` (stereo in doubt; 9A): the 50% effective concentration (EC50) result is “Not Active” at P2Y purinoceptor 4 [11], 20.9 µM on P2Y purinoceptor 6 (read-out: EC50) and 0.5 µM on P2Y purinoceptor 1. Further, the metabolised at 20 min in the data set on e-NPP1 amounted to 3%.

Consider `BP(=O)(OP(=O)(O)OC[C@H]1O[C@@H](n2cnc3c(N)ncnc32)[C@H](O)[C@@H]1O)OP(=O)(O)OP(=O)(O)OC[C@H]1O[C@@H](n2cnc3c(N)ncnc32)[C@H](O)[C@@H]1O.CCCCN(CCCC)CCCC.CCCCN(CCCC)CCCC.CCCCN(CCCC)CCCC.CCCCN(CCCC)CCCC` (stereo in doubt; 6A), for which the EC50 result is “Not Active” on P2Y purinoceptor 2 [6] (1321-n1), “Not Active” at P2Y purinoceptor 4 [11] and 3 µM on P2Y purinoceptor 1. Further, the metabolised at 20 min in the data set on e-NPP1 came out at 1.6%.
